# Reference: ChEMBL document CHEMBL1157912, “Impact of nature and length of linker incorporated in agonists on toll-like receptor 9-mediated immune responses” (J Med Chem, 2010)
# Tests used:
# [1] = molecular target: T1, Toll-like receptor 9 (Homo sapiens) (UniProt Q9NR96); test: Induction of TLR9-mediated immune stimulation in human PBMC assessed as IL1Ralpha production at 2 ug/ml after 24 hrs by luminex multiplex assay (RVb = 0.12 +/- 0.03 ng/ml)
# T1 sequence (whole entry): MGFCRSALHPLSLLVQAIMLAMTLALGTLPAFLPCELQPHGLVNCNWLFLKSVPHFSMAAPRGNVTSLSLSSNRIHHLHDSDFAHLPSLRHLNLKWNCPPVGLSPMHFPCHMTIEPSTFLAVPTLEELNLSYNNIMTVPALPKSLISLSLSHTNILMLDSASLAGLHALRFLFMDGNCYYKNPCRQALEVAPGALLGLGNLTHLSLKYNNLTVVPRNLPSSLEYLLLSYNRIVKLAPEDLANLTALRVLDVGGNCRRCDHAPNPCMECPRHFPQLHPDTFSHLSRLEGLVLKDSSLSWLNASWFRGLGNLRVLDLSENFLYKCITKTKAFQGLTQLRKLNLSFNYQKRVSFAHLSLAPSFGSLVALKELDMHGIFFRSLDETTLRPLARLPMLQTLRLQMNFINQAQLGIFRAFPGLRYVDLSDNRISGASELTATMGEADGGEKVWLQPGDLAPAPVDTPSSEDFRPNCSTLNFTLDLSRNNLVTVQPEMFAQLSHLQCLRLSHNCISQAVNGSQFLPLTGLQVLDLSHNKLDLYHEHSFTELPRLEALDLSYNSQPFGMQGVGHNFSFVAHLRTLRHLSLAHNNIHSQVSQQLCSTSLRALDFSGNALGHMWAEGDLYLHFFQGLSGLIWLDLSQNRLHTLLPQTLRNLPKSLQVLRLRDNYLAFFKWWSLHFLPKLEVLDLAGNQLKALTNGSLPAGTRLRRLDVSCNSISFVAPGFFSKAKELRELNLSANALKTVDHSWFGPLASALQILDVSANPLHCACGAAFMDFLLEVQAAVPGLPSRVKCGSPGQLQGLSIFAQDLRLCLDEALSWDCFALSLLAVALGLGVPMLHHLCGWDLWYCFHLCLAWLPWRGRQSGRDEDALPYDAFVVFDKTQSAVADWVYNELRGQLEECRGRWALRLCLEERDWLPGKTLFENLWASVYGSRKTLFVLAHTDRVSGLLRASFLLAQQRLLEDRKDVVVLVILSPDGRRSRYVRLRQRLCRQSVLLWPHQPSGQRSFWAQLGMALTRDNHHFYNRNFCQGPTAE
# [2] = molecular target: T2, Toll-like receptor 9 (Mus musculus) (UniProt Q9EQU3); test: Induction of TLR9-mediated IL6 production in C57BL/6 mouse spleen cells after 24 hrs by ELISA; type: cell-based
# T2 sequence (whole entry): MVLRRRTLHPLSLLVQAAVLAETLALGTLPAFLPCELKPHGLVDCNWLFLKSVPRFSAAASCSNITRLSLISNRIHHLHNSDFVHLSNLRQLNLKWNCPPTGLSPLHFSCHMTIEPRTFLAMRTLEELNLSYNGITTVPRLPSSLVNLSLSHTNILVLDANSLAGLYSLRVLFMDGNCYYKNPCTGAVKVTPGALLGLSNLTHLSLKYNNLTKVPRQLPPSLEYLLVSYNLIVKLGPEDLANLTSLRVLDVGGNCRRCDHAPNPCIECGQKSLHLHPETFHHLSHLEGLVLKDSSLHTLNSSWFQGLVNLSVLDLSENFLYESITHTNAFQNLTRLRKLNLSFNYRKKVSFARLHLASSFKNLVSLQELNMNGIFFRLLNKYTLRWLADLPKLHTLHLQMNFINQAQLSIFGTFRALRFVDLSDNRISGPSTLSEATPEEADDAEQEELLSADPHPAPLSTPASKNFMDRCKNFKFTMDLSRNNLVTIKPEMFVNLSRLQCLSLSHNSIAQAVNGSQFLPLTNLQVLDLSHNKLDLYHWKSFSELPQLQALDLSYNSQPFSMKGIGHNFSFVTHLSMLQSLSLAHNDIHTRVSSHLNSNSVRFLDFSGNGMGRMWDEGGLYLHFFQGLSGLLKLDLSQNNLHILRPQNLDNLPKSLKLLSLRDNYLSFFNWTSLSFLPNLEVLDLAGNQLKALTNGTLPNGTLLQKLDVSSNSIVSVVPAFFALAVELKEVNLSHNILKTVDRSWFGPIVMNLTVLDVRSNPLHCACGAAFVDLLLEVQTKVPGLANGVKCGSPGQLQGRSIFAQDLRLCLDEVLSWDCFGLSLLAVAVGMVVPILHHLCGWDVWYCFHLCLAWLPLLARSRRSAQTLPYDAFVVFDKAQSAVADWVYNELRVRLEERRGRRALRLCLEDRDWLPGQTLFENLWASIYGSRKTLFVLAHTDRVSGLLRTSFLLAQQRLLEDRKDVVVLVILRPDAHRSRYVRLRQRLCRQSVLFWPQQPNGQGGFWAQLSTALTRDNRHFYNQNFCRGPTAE
# Procedure, shortened: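 C57BL/6 mouse spleen cells were cultured with agonists at 0.1, 0.3, 1, 3 and 10 μg/mL for 24 h. Secreted IL-12 and IL-6 in the supernatants were measured by ELISA. Values are averages of triplicate wells from one representative of at least two independent experiments.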
# [3] = molecular target: T1, Toll-like receptor 9 (Homo sapiens); test: Induction of TLR9-mediated immune stimulation in human PBMC assessed as IL12 production at 10 ug/ml after 24 hrs by luminex multiplex assay (RVb = 0.00 ng/ml)
# [4] = molecular target: T1, Toll-like receptor 9 (Homo sapiens); test: Induction of TLR9-mediated immune stimulation in human PBMC assessed as IL1Ralpha production at 10 ug/ml after 24 hrs by luminex multiplex assay (RVb = 0.12 +/- 0.03 ng/ml)
# [5] = molecular target: T1, Toll-like receptor 9 (Homo sapiens); test: Induction of TLR9-mediated immune stimulation in human PBMC assessed as MIP1alpha production at 10 ug/ml after 24 hrs by luminex multiplex assay (RVb = 0.01 ng/ml)
# [6] = molecular target: T1, Toll-like receptor 9 (Homo sapiens); test: Induction of TLR9-mediated immune stimulation in human PBMC assessed as MCP1 production at 10 ug/ml after 24 hrs by luminex multiplex assay (RVb = 0.08 +/- 0.02 ng/ml)
# [7] = molecular target: T1, Toll-like receptor 9 (Homo sapiens); test: Induction of TLR9-mediated immune stimulation in human PBMC assessed as MIP1beta production at 2 ug/ml after 24 hrs by luminex multiplex assay (RVb = 0.03 +/- 0.02 ng/ml)
# [8] = molecular target: T1, Toll-like receptor 9 (Homo sapiens); test: Induction of TLR9-mediated immune stimulation in human PBMC assessed as IP10 production at 10 ug/ml after 24 hrs by luminex multiplex assay (RVb = 0.00 ng/ml)
# [9] = molecular target: T1, Toll-like receptor 9 (Homo sapiens); test: Induction of TLR9-mediated immune stimulation in human PBMC assessed as MCP1 production at 2 ug/ml after 24 hrs by luminex multiplex assay (RVb = 0.08 +/- 0.02 ng/ml)
# [10] = molecular target: T1, Toll-like receptor 9 (Homo sapiens); test: Induction of TLR9-mediated immune stimulation in human PBMC assessed as IP10 production at 2 ug/ml after 24 hrs by luminex multiplex assay (RVb = 0.00 ng/ml)
# [11] = molecular target: T1, Toll-like receptor 9 (Homo sapiens); test: Induction of TLR9-mediated immune stimulation in human PBMC assessed as IL6 production at 10 ug/ml after 24 hrs by luminex multiplex assay (RVb = 0.01 ng/ml)
Activity [1] [ng/mL],Activity [2],Activity [3] [ng/mL],Activity [4] [ng/mL],Activity [5] [ng/mL],Activity [6] [ng/mL],Activity [7] [ng/mL],Activity [8] [ng/mL],Activity [9] [ng/mL],Activity [10] [ng/mL],Activity [11] [ng/mL],SMILES
8.94,Dose-dependent effect,0.17,63,0.17,0.64,0.12,0.02,0.25,0.02,0.47,Cc1cn([C@H]2C[C@H](OCCC(O)CCOP(=O)(S)O[C@H]3C[C@H](n4cc(C)c(=O)[nH]c4=O)O[C@@H]3COP(=O)(S)O[C@H]3[C@@H](O)[C@H](n4ccc(N)nc4=O)O[C@@H]3COP(=O)(S)O[C@H]3C[C@H](n4cc(C)c(=O)[nH]c4=O)O[C@@H]3COP(=O)(S)O[C@H]3C[C@H](n4cc(C)c(=O)[nH]c4=O)O[C@@H]3COP(=O)(S)O[C@H]3C[C@H](n4ccc5c(=O)[nH]c(N)nc54)O[C@@H]3COP(=O)(S)O[C@H]3[C@@H](O)[C@H](n4ccc(N)nc4=O)O[C@@H]3COP(=O)(S)O[C@H]3C[C@H](n4cc(C)c(=O)[nH]c4=O)O[C@@H]3COP(=O)(S)O[C@H]3[C@@H](O)[C@H](n4cnc5c(=O)[nH]c(N)nc54)O[C@@H]3COP(=O)(S)O[C@H]3C[C@H](n4cc(C)c(=O)[nH]c4=O)O[C@@H]3COP(=O)(S)O[C@H]3[C@@H](O)[C@H](n4ccc(N)nc4=O)O[C@@H]3COP(=O)(S)O[C@H]3C[C@H](n4cc(C)c(=O)[nH]c4=O)O[C@@H]3CO)[C@@H](COP(=O)(S)O[C@H]3[C@@H](O)[C@H](n4ccc(N)nc4=O)O[C@@H]3COP(=O)(S)O[C@H]3C[C@H](n4cc(C)c(=O)[nH]c4=O)O[C@@H]3COP(=O)(S)O[C@H]3C[C@H](n4cc(C)c(=O)[nH]c4=O)O[C@@H]3COP(=O)(S)O[C@H]3C[C@H](n4ccc5c(=O)[nH]c(N)nc54)O[C@@H]3COP(=O)(S)O[C@H]3[C@@H](O)[C@H](n4ccc(N)nc4=O)O[C@@H]3COP(=O)(S)O[C@H]3C[C@H](n4cc(C)c(=O)[nH]c4=O)O[C@@H]3COP(=O)(S)O[C@H]3[C@@H](O)[C@H](n4cnc5c(=O)[nH]c(N)nc54)O[C@@H]3COP(=O)(S)O[C@H]3C[C@H](n4cc(C)c(=O)[nH]c4=O)O[C@@H]3COP(=O)(S)O[C@H]3[C@@H](O)[C@H](n4ccc(N)nc4=O)O[C@@H]3COP(=O)(S)O[C@H]3C[C@H](n4cc(C)c(=O)[nH]c4=O)O[C@@H]3CO)O2)c(=O)[nH]c1=O (some centres not stated)
16.4,Dose-dependent effect,0.2,29.6,0.32,43.5,0.81,0.99,13.2,0.79,0.73,Cc1cn([C@H]2C[C@H](OCC[C@H](O)COP(=O)(S)O[C@H]3C[C@H](n4cc(C)c(=O)[nH]c4=O)O[C@@H]3COP(=O)(S)O[C@H]3[C@@H](O)[C@H](n4ccc(N)nc4=O)O[C@@H]3COP(=O)(S)O[C@H]3C[C@H](n4cc(C)c(=O)[nH]c4=O)O[C@@H]3COP(=O)(S)O[C@H]3C[C@H](n4cc(C)c(=O)[nH]c4=O)O[C@@H]3COP(=O)(S)O[C@H]3C[C@H](n4ccc5c(=O)[nH]c(N)nc54)O[C@@H]3COP(=O)(S)O[C@H]3[C@@H](O)[C@H](n4ccc(N)nc4=O)O[C@@H]3COP(=O)(S)O[C@H]3C[C@H](n4cc(C)c(=O)[nH]c4=O)O[C@@H]3COP(=O)(S)O[C@H]3[C@@H](O)[C@H](n4cnc5c(=O)[nH]c(N)nc54)O[C@@H]3COP(=O)(S)O[C@H]3C[C@H](n4cc(C)c(=O)[nH]c4=O)O[C@@H]3COP(=O)(S)O[C@H]3[C@@H](O)[C@H](n4ccc(N)nc4=O)O[C@@H]3COP(=O)(S)O[C@H]3C[C@H](n4cc(C)c(=O)[nH]c4=O)O[C@@H]3CO)[C@@H](COP(=O)(S)O[C@H]3[C@@H](O)[C@H](n4ccc(N)nc4=O)O[C@@H]3COP(=O)(S)O[C@H]3C[C@H](n4cc(C)c(=O)[nH]c4=O)O[C@@H]3COP(=O)(S)O[C@H]3C[C@H](n4cc(C)c(=O)[nH]c4=O)O[C@@H]3COP(=O)(S)O[C@H]3C[C@H](n4ccc5c(=O)[nH]c(N)nc54)O[C@@H]3COP(=O)(S)O[C@H]3[C@@H](O)[C@H](n4ccc(N)nc4=O)O[C@@H]3COP(=O)(S)O[C@H]3C[C@H](n4cc(C)c(=O)[nH]c4=O)O[C@@H]3COP(=O)(S)O[C@H]3[C@@H](O)[C@H](n4cnc5c(=O)[nH]c(N)nc54)O[C@@H]3COP(=O)(S)O[C@H]3C[C@H](n4cc(C)c(=O)[nH]c4=O)O[C@@H]3COP(=O)(S)O[C@H]3[C@@H](O)[C@H](n4ccc(N)nc4=O)O[C@@H]3COP(=O)(S)O[C@H]3C[C@H](n4cc(C)c(=O)[nH]c4=O)O[C@@H]3CO)O2)c(=O)[nH]c1=O (some centres not stated)
